PubChem BioAssay
Values without a mark were called inactive.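 Rule for the calls: active = growth inhibition above 25% in both replicates, a cutoff set 3 SD above the mean; inconclusive = above 25% in only one replicate; inactive = the rest.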

Test: S. cerevisiae growth inhibition in permissive medium (OD615), pilot counter-assay for S. cerevisiae lifespan shortening project, permissive growth control (AID 705)
Conditions: OD615, 24 h, at 10 µM, hits give high values
In short: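 System: Engineered DeaD yeast | Buffer or medium: SC raffinose/galactose permissive medium | Incubation: Cells pre-grown 4 h, then 24 h compound exposure, 30 °C humidified | Measured by: Absorbance (optical density) at 615 nm | Read-out: Reduction in yeast growth (OD615)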
Work on CCC(=O)c1cc(F)c(N2CCN(C(=O)c3ccco3)CC2)cc1C yielded a growth inhibition of -10.3%.
Work on CC(C)Cc1nnc(NS(=O)(=O)c2ccc(Cl)cc2)s1 yielded a growth inhibition of -22.6%.
In the case of COc1ccc(N2C(=O)CCC(C(=O)N3CCCCC3)C2c2ccc(OC)c(OC)c2)cc1 (centres undefined), the growth inhibition is reported as -0.77%.
Cc1c(C#N)c2ccccc2n1CC(=O)N1CCc2ccccc2C1 gave a growth inhibition of -1.57%.
Work on COCCCNC(=O)c1ccc(CS(=O)(=O)c2ccc(OC)cc2)o1 yielded a growth inhibition of -12%.
With CCCCSc1nc2c(cnn2-c2ccc(F)cc2)c(=O)[nH]1 the growth inhibition was -7.35%.
Molecule COc1ccc2[nH]c(C)c(CCN3C(=O)OC(C)(C)C3(C)O)c2c1 (centres undefined) has a growth inhibition of 4.92%.
In the case of CCCCOCCCNC(=O)COc1ccccc1, the growth inhibition is reported as -2.82%.
Molecule c1ccc(-c2cn3cccnc3n2)cc1 has a growth inhibition of -10.6%.
With CCCCn1c(SCC(=O)OCC)nc2c1c(=O)[nH]c(=O)n2C the growth inhibition was 0.935%.
O=C(CCn1c(=O)oc2ccccc21)NCc1ccco1 gave a growth inhibition of -2.37%.
With CN(C)C(=O)N1CCN(C(=O)c2ccco2)CC1 the growth inhibition was 1.14%.
CC(=O)C1=C(C)Nc2ncnn2C1c1cccc(OCc2ccccc2)c1 (centres undefined) showed a growth inhibition of -3.25%.
With CC1Cc2nc(SCC(=O)N3CCCc4ccccc43)n(C)c(=O)c2S1 (centres undefined) the growth inhibition was -5.25%.
For CCOC(=O)N1CCN(C(=O)c2ccc3nc4ccsc4c(=O)n3c2)CC1, the growth inhibition was 5.57%.
Molecule CC(C)(C)SCCNC(=O)CN1C(=O)c2ccccc2S1(=O)=O has a growth inhibition of -13%.
COc1cccc(-c2nnc(NC(C)=O)o2)c1 showed a growth inhibition of -0.545%.
For CCCCc1cc(=O)oc2cc(OCC(=O)N(CC)CC)c(Cl)cc12, the growth inhibition was -1.69%.
For CCOC(=O)CCc1c(C)nc2cc(-c3ccc(F)cc3)[nH]n2c1=O, the growth inhibition was -13.1%.
In the case of CN(Cc1ccccc1)S(=O)(=O)c1ccc(S(=O)(=O)N2CCN(CCC#N)CC2)cc1, the growth inhibition is reported as -12%.
Work on Cc1ccc(-n2c3c(cc(C(=O)NCCCN4CCOCC4)c2=O)C(=O)CC(C)(C)C3)cc1 yielded a growth inhibition of -4.99%.
Work on COc1cc2c(cc1OC)C(c1ccc(C)o1)CC(=O)N2 (centres undefined) yielded a growth inhibition of -3.98%.
O=C(Nc1ccc2c(c1)OCO2)c1ccc(CN2CCOCC2)cc1 gave a growth inhibition of -6.27%.
CC1Cn2c(nnc2-c2ccc(F)cc2)S1 (centres undefined) showed a growth inhibition of -9.71%.
